The values that follow come from ChEMBL document CHEMBL2169850, “3,6-bis(3-alkylguanidino)acridines as DNA-intercalating antitumor agents” (Eur J Med Chem, 2012).

The target in data set [1] is T1, DNA topoisomerase 1 (Homo sapiens) (UniProt P11387).
T1 sequence (whole entry): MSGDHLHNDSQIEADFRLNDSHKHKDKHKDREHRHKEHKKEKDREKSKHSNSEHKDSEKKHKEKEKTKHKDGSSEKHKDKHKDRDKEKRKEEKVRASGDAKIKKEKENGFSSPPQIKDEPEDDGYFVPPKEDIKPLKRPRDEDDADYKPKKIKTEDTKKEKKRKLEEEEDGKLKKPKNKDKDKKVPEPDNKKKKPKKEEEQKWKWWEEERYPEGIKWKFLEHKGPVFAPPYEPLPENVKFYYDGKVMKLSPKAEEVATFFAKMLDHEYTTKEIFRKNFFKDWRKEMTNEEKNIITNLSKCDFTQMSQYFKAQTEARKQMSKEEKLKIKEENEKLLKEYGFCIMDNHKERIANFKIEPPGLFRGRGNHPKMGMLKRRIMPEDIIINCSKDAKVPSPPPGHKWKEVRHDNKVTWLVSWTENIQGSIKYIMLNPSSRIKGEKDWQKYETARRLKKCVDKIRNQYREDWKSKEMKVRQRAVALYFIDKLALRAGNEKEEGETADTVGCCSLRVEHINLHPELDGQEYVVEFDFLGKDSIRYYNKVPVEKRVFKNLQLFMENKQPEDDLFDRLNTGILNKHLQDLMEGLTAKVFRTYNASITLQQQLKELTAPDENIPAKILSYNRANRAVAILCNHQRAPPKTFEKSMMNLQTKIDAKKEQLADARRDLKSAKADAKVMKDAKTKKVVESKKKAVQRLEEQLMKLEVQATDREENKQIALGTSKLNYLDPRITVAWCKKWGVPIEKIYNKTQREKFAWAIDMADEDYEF
Kind of data set: Inhibition of human topoisomerase 1 assessed as reduction in pBR322 DNA relaxation of relaxation at 60 uM by DNA unwinding assay.

The test system of data set [2] is Nucleic Acid. Kind of data set: Binding affinity to calf thymus DNA increase in DNA viscosity at 12 to 60 uM by viscosimetric titration assay. To be noted: Bos taurus. It counts as nucleic-acid assay. The method, boiled down:
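Relative viscosity of ctDNA (3.11 × 10^-8 M) with compound at 12–60 × 10^-6 M was measured by automated microviscometry in a 1.6 mm capillary at 25 °C, in 10 mM Tris, pH 7.4. Solution density was also measured.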

Data set [3] relates to Nucleic Acid. Kind of data set: Binding affinity to calf thymus DNA by spectrofluorimetric titration assay. It counts as nucleic-acid assay. To be noted: Bos taurus. The procedure, abridged:
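Fluorescence titration at 25 °C in 0.01 M Tris, pH 7.4. Compound (9.58 × 10^-6 M) was titrated with ctDNA from 0 to 2.57 × 10^-4 M bp, excited at 384 nm, and emission recorded from 400 to 600 nm. K and n were obtained from McGhee–von Hippel fits of Scatchard data.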

Data set [4] relates to Nucleic Acid. Kind of data set: Binding affinity to calf thymus DNA at 6.5 uM by CD spectroscopy. It counts as nucleic-acid assay. Conditions: Bos taurus. The procedure, abridged: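 CD spectra were recorded in 1 mm quartz cuvettes in 0.01 M Tris, pH 7.4, with 6.52 µM compound and ctDNA. Each spectrum is the mean of three scans after buffer background subtraction.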
In data set [5] the test system is Nucleic Acid. Kind of data set: Binding affinity to Escherichia coli pUC19 DNA assessed as reduction in DNA mobility to 5 to 80 uM by EMSA. It counts as nucleic-acid assay. The procedure, abridged:
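Supercoiled pUC19 plasmid incubated with compound at 5, 20, 40, 60 or 80 µM. Native agarose gel electrophoresis run with no ethidium bromide in the gel; band mobility was then read.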

In data set [6] the test system is Nucleic Acid. Kind of data set: Binding affinity to calf thymus DNA assessed as melting temperature at 12.4 uM by thermal denaturation study. It counts as nucleic-acid assay. To be noted: Bos taurus.
The test system of data set [7] is Nucleic Acid. Kind of data set: Binding affinity to calf thymus DNA assessed as hypochromacity at 12.8 uM by UV-visible absorption spectroscopy. Conditions: Bos taurus.
For data set [8], the target named is T1, DNA topoisomerase 1 (Homo sapiens). Kind of data set: Inhibition of human topoisomerase 1 assessed as reduction in pBR322 DNA relaxation of relaxation at 5 uM by DNA unwinding assay.
Data set [9] concerns HL-60. Kind of data set: Induction of apoptosis in human HL60 cells at 5 to 25 uM incubated for 72 hrs by AnnexinV/propidium iodide staining method. It counts as functional, cell-based. The procedure, abridged: (§1)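 HL-60 cells (1.5 × 10^5) were treated at 5–25 µM for 24, 48 or 72 h and harvested. They were stained with Annexin V-FITC for 10 min in HEPES/CaCl2/NaCl binding buffer, washed, briefly stained with PI (1 mg/mL) and analysed by flow cytometry for apoptosis and necrosis. Mean ± SD, n ≥ 3.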

The test system of data set [10] is HL-60. Kind of data set: Antiproliferative activity against human HL60 cells assessed as cell number at 15 uM incubated for 24 hrs by Coulter counting method. It counts as functional. The method, boiled down:
(§2)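 HL-60 cells in RPMI with 10% heat-inactivated FCS, antibiotics and amphotericin, 37 °C, 5% CO2, seeded in 60 mm dishes. Compound added at 5, 15 or 25 µM for 24, 48 or 72 h. Absolute cell counts taken by Coulter counter and expressed as percentage of untreated control. Mean ± SD of at least three independent experiments; one-way ANOVA with Tukey test, p < 0.05.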

For data set [11], the system named is HL-60. Kind of data set: Antiproliferative activity against human HL60 cells assessed as cell number at 25 uM incubated for 24 hrs by Coulter counting method. It counts as functional. The method, boiled down:
as §2

In data set [12] the test system is HL-60. Kind of data set: Drug uptake in human HL60 cells with normal morphology at 50 uM incubated for 18 hrs by fluorescence microscopy. It counts as ADME, cell-based. Conditions: hl-60, 18 h. The method, boiled down:
(§3)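 HL-60 cells were treated with 50 µM compound for 18 h, washed with PBS, resuspended in HBSS and mounted as native slides. Cells were imaged by inverted fluorescence microscopy at 40×, with excitation 360/40 and emission 470/40. The fluorescence channel was merged with brightfield images.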

Data set [13] deals with HL-60. Kind of data set: Antiproliferative activity against human HL60 cells assessed as cell number at 5 uM incubated for 24 hrs by Coulter counting method. It counts as functional. The method, boiled down: as §2
For data set [14], the system named is HL-60. Kind of data set: Induction of apoptosis in human HL60 cells at 5 to 25 uM incubated for 24 hrs by AnnexinV/propidium iodide staining method. It counts as functional, cell-based. The procedure, abridged: as §1
Data set [15] concerns HL-60. Kind of data set: Induction of caspase-3 activation in human HL60 cells at 25 uM incubated for 72 hrs by FACS assay. It counts as functional. The method, boiled down:
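HL-60 cells were treated for 72 h, washed in cold PBS, fixed and permeabilized for 20 min on ice. They were incubated with a FITC anti-active caspase-3 antibody for 30 min at RT and analysed by flow cytometry. Results are the percentage of positively stained cells; mean ± SD, n ≥ 3.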

The subject of data set [16] is HL-60. Kind of data set: Induction of necrosis in human HL60 cells at 5 to 25 uM incubated for 48 hrs by AnnexinV/propidium iodide staining method. It counts as functional, cell-based. The method, boiled down:
(§4)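 HL-60 cells (1.5 × 10^5) were exposed to compound, then stained 10 min with Annexin V-FITC in HEPES/CaCl2/NaCl binding buffer. Cells were washed, briefly stained with propidium iodide and analysed by flow cytometry for apoptotic and necrotic fractions. Mean ± SD of at least three independent experiments.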

In data set [17] the test system is HL-60. Kind of data set: Induction of necrosis in human HL60 cells at 5 to 25 uM incubated for 24 hrs by AnnexinV/propidium iodide staining method. It counts as functional, cell-based. The method, boiled down: as §4
Data set [18] relates to HL-60. Kind of data set: Antiproliferative activity against human HL60 cells assessed as cell number at 25 uM incubated for 72 hrs by Coulter counting method. It counts as functional. The procedure, abridged: as §2
Data set [19] concerns HL-60. Kind of data set: Drug uptake in human HL60 cells with necrotic morphology at 50 uM incubated for 18 hrs by fluorescence microscopy. It counts as ADME, cell-based. Conditions: hl-60, 18 h. The method, boiled down: as §3
For data set [20], the system named is HL-60. Kind of data set: Antiproliferative activity against human HL60 cells assessed as cell number at 25 uM incubated for 48 hrs by Coulter counting method. It counts as functional. The method, boiled down:
as §2

For data set [21], the system named is HL-60. Kind of data set: Induction of necrosis in human HL60 cells at 5 to 25 uM incubated for 72 hrs by AnnexinV/propidium iodide staining method. It counts as functional, cell-based. The method, boiled down: as §4
In data set [22] the test system is HL-60. Kind of data set: Induction of apoptosis in human HL60 cells at 5 to 25 uM incubated for 48 hrs by AnnexinV/propidium iodide staining method. It counts as functional, cell-based. The procedure, abridged:
as §1

The subject of data set [23] is HL-60. Kind of data set: Antiproliferative activity against human HL60 cells assessed as cell number at 15 uM incubated for 48 hrs by Coulter counting method. It counts as functional. The procedure, abridged: as §2
For data set [24], the system named is HL-60. Kind of data set: Induction of caspase-3 activation in human HL60 cells at 5 to 25 uM incubated for 24 to 72 hrs by FACS assay. It counts as functional, cell-based. The method, boiled down:
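HL-60 cells (RPMI with 10% heat-inactivated FCS, 37 °C, 5% CO2) were seeded in dishes and treated 24, 48 or 72 h. Cells were fixed and permeabilized 20 min on ice, then stained 30 min at RT with FITC anti-active caspase-3 antibody. Read-out was the percentage of positive cells by flow cytometry. Mean ± SD of at least three independent experiments; ANOVA with Tukey.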
A general note: A flow cytometer gives signals particle by particle.

Data set [25] has as its system HL-60. Kind of data set: Antiproliferative activity against human HL60 cells assessed as cell number at 5 uM incubated for 72 hrs by Coulter counting method. It counts as functional. The procedure, abridged:
as §2

Data set [26] deals with HL-60. Kind of data set: Antiproliferative activity against human HL60 cells assessed as cell number at 5 uM incubated for 48 hrs by Coulter counting method. It counts as functional. The method, boiled down: as §2
The subject of data set [27] is HL-60. Kind of data set: Antiproliferative activity against human HL60 cells assessed as cell number at 15 uM incubated for 72 hrs by Coulter counting method. It counts as functional. The method, boiled down: as §2

Active and inactive are the calls of the source. The calls are words filed in the database; no cut-off is given here.

For the compound `CCCNC(=N)Nc1ccc2cc3ccc(NC(=N)NCCC)cc3nc2c1`, the “Topoisomerase 1 inhibition (active/inactive)” value in [1] is “Active”. Also, the result (with Nucleic Acid [2]; in the data set on Nucleic Acid [4]; in the data set on Nucleic Acid [5]; in data set [8]) was Active. In addition, in the data set on Nucleic Acid [3], the K came to 5.01 ×10⁵ /M. For the same compound, the midpoint of thermal melting (Tm) with Nucleic Acid [6] came out at 85 °C. In the data set with Nucleic Acid [7], the Activity turned out to be 32%.

With `CCCCNC(=N)Nc1ccc2cc3ccc(NC(=N)NCCCC)cc3nc2c1`, in data set [1], the “Topoisomerase 1 inhibition (active/inactive)” value is “Active”. In addition, the result (with Nucleic Acid [2]; in the data set with Nucleic Acid [4]; with Nucleic Acid [5]; in data set [8]) was Active. For the same compound, in the data set on Nucleic Acid [3], the K turned out to be 4.25 ×10⁵ /M. Further, in the data set with Nucleic Acid [6], the Tm came to 86 °C. The Activity in the data set on Nucleic Acid [7] amounted to 17%.

Turning to `CCCCCNC(=N)Nc1ccc2cc3ccc(NC(=N)NCCCCC)cc3nc2c1.Cl.Cl.O`, the result in the data set on HL-60 [9], with HL-60 [14], with HL-60 [16], in the data set on HL-60 [17], in the data set on HL-60 [21] and in the data set with HL-60 [22] was inactive. In addition, the result in the data set with Nucleic Acid [5] and with HL-60 [24] was inactive. Besides, the Activity was found to be 75.2% in the data set on HL-60 [10]; 78.32% in the data set with HL-60 [11]; 76.19% in the data set on HL-60 [13]; 46.8% with HL-60 [15]; 48.67% with HL-60 [18]; 67.98% in the data set with HL-60 [20]. The Activity worked out at 77.14% in the data set with HL-60 [23]; 31% with Nucleic Acid [7]; 83.3% in the data set with HL-60 [25]; 81.9% in the data set with HL-60 [26]; 54.4% in the data set with HL-60 [27]. The Drug uptake result in the data set on HL-60 [12] and in the data set with HL-60 [19] was “Active” throughout. Moreover, in data set [1], the “Topoisomerase 1 inhibition (active/inactive)” value was “Active”. The outcome (in the data set with Nucleic Acid [2]; in the data set with Nucleic Acid [4]; in data set [8]) was Active. In the data set on Nucleic Acid [3], this compound showed a K of 2.36 ×10⁵ /M. In addition, in the data set on Nucleic Acid [6], the melting temperature (Tm) turned out to be 88 °C.

The term Tm denotes the temperature at the midpoint of the melting transition.
